# Source: publication PMC12462367 (RSC Advances, 2025)
# How the values were obtained:
# S. aureus LN38 = experiment: MIC, broth microdilution; format: cell-based, Staphylococcus aureus
# Procedure, shortened: (§1)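 Broth microdilution per CLSI. Strains were grown in Mueller–Hinton broth on a shaker at 37 °C for about 5 h, then diluted to ~10^5 CFU mL−1. Test compound was serially diluted (0.05–256 μg mL−1), and plates were incubated at 37 °C for 18 h. MIC is the lowest concentration with no visible growth. Run in triplicate.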
# B. cereus CMCC63303 = experiment: MIC, broth microdilution; format: cell-based
# Procedure, shortened: as §1
# [1] = tested on: L. monocytogenes CICC21662; experiment: MIC, broth microdilution; format: cell-based
# Procedure, shortened: as §1
# B. subtilis ATCC6633 = experiment: MIC, broth microdilution; format: cell-based
# Procedure, shortened: as §1
# E. faecalis ATCC29212 = experiment: MIC, broth microdilution; format: cell-based
# Procedure, shortened: as §1
# S. aureus ATCC 29213 [2] = experiment: MIC, broth microdilution; format: cell-based; conditions: Staphylococcus aureus, ATCC29213, read-out: Minimum inhibitory concentration (MIC), S. aureus ATCC 29213
# Procedure, shortened: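 Broth microdilution following CLSI guidelines. Strain grown in Mueller–Hinton broth with shaking at 37 °C for about 5 h, then diluted to ~10^5 CFU mL−1 in wells. Test compound serially diluted over 0.05–256 μg mL−1, and plates incubated 37 °C for 18 h. MIC taken as the lowest concentration with no visible growth. Run in triplicate.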
# S. aureus MRSA2 = experiment: MIC, broth microdilution; format: cell-based, Staphylococcus aureus; conditions: for MIC: Staphylococcus aureus, MRSA2, read-out: Minimum inhibitory concentration (MIC), S. aureus MRSA2
# Procedure, shortened: as §1
# S. aureus ATCC 29213 [3] = experiment: Membrane potential assay; format: cell-based, Staphylococcus aureus
# Procedure, shortened: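 S. aureus ATCC 29213 was grown overnight, brought to log phase (OD600 = 0.4), pelleted and resuspended in PBS at 10^6–10^7 CFU mL−1. Cells were exposed to test compound or 10 μM CCCP (depolarization control) for 15 min at room temperature in the dark. DiOC2(3) (BacLight kit) was then added for 30 min under the same conditions; red/green fluorescence ratio recorded. Triplicate.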
# S. aureus ATCC 29213 [4] = experiment: DNA leakage; format: cell-based, Staphylococcus aureus; conditions: increasing concentrations (1 ×, 4 ×, 16 × MIC); 4 h
# Procedure, shortened: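 Cells were pelleted (12 000×g, 10 min, 4 °C) and the supernatant passed through a 0.22 μm filter. Extracellular DNA was measured as A260 by microvolume spectrophotometry. Vehicle controls; technical triplicates.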
# [5] = tested on: IL-1β in LPS-stimulated RAW 264.7 macrophages; experiment: IL-1β production, LPS-stimulated macrophages; format: cell-based; conditions: Mus musculus, RAW264.7, read-out: inhibition of IL-1β production
# Procedure, shortened: (§2)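 RAW 264.7 cells (5 × 10^4 per well) were allowed to adhere overnight in DMEM with 10% FBS. Cells were pretreated with test compound for 2 h, then stimulated with LPS (e.g., 100 ng mL−1) for 24 h at 37 °C, 5% CO2. IL-6 and IL-1β in culture supernatants were measured by ELISA. Vehicle controls (e.g., 0.1% DMSO); ≥3 biological replicates.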
# Cytotoxicity assay [6] = format: cell-based; conditions: human, LO2 cells
# E. coli ATCC 25922 = experiment: MIC, broth microdilution; format: cell-based, Escherichia coli; conditions: 16–24 h
# Procedure, shortened: as §1
# S. aureus ATCC 29213 [7] = experiment: Protein leakage; format: cell-based, Staphylococcus aureus; conditions: increasing concentrations (1 ×, 4 ×, 16 × MIC); 4 h
# Procedure, shortened: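 After centrifugation (12 000×g, 10 min, 4 °C) and 0.22 μm filtration, supernatant protein was determined by BCA assay at 562 nm. Vehicle controls; technical triplicates.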
# Cytotoxicity assay [8] = format: cell-based; conditions: human, HK-2 cells
# S. aureus ATCC 29213 [9] = experiment: Drug resistance study; format: cell-based, Staphylococcus aureus; conditions: sub-MIC passage 28 days
# rabbit red blood cells = experiment: Hemolysis assay; format: cell-based
# Procedure, shortened: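 Test compound in PBS was mixed 1:1 with 4% defibrinated rabbit erythrocytes in PBS (final 2–256 μg mL−1) at 37 °C. Cells were pelleted (1000×g, 5 min) and supernatant absorbance read at 490 nm. Hemolysis % = (sample − PBS)/(Triton − PBS), with 1% Triton X-100 as positive and sterile PBS as negative reference. Triplicate.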
# [10] = tested on: NO in LPS-stimulated RAW 264.7 macrophages; experiment: Nitric oxide production, LPS-stimulated macrophages; format: cell-based; conditions: 128 μg mL^−1
# Procedure, shortened: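 Murine RAW 264.7 macrophages (5 × 10^4 per well, DMEM with 10% FBS) were allowed to adhere overnight. Cells were pretreated with test compound for 2 h, then exposed to LPS (e.g., 100 ng mL−1) for 24 h at 37 °C under 5% CO2. Nitric oxide in culture supernatants was measured with a commercial detection kit. Vehicle controls (e.g., 0.1% DMSO); ≥3 biological replicates.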
# [11] = tested on: TNF-α in LPS-stimulated RAW 264.7 macrophages; experiment: TNF-α release, LPS-stimulated macrophages; format: cell-based
# [12] = tested on: IL-6 in LPS-stimulated RAW 264.7 macrophages; experiment: IL-6 secretion, LPS-stimulated macrophages; format: cell-based; conditions: Mus musculus, RAW264.7, read-out: inhibition of IL-6 secretion
# Procedure, shortened: as §2
# S. aureus MRSA2 biofilm = experiment: Biofilm formation inhibition; format: cell-based, Staphylococcus aureus; conditions: 64 μg mL^−1 (8 × MIC)
# Procedure, shortened: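 S. aureus MRSA2 was diluted 1:100 in TSB with 1% (w/v) glucose and incubated with test compound (256–2 μg mL−1) for 24 h at 37 °C; DMSO-matched controls. Wells were rinsed with PBS three times, air-dried, stained with 0.1% crystal violet for 15 min, destained with 95% ethanol and read at 595 nm. Inhibition % = (ODcontrol − ODsample)/ODcontrol × 100. Triplicate.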
# [13] = Plasma protein binding, equilibrium dialysis; format: in vitro ADME; conditions: Sprague-Dawley, rat
# Procedure, shortened: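 Equilibrium dialysis: bags holding 0.5 mL of blank Sprague–Dawley rat plasma were placed in 40 mL of PBS containing test compound at 30 μM. Incubation was 24 h at 37 °C with shaking at 100 rpm. Both compartments were assayed by HPLC. Binding % = (A − B)/A, where A is the total concentration inside the bag and B the free concentration in the dialysate. Nonspecific binding controls; triplicate.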
# S. aureus ATCC 29213 [14] = experiment: Time-killing kinetics; format: cell-based, Staphylococcus aureus
# [15] = tested on: S. aureus MRSA2 mature biofilm; experiment: Mature biofilm eradication; format: cell-based, Staphylococcus aureus; conditions: 128 μg mL^−1 (16 × MIC), 24 hours treatment
# S. aureus ATCC 29213 [16] = experiment: Membrane permeability assay; format: cell-based, Staphylococcus aureus; conditions: 4 × MIC (32 μg mL^−1); 2 hours
Compound,activity against S. aureus LN38 (S. aureus LN38),activity against B. cereus CMCC63303 (B. cereus CMCC63303),activity against L. monocytogenes CICC21662 [1],activity against B. subtilis ATCC6633 (B. subtilis ATCC6633),activity against E. faecalis ATCC29212 (E. faecalis ATCC29212),MIC (S. aureus ATCC 29213 [2]) [µg/mL],MIC (S. aureus MRSA2) [µg/mL],also measured
"CCN(CC)c1ccc(C=O)c(O)c1 [C, 4-(diethylamino)-2-hydroxybenzaldehyde]",>256,>256,>256,>256,>256,> 256,> 256,"Minimum inhibitory concentration (MIC), S. aureus MRSA2 (S. aureus MRSA2; clinically isolated methicillin-resistant S. aureus MRSA2, 16–24 h): >256 µg/mL"
"CCN(CC)c1ccc(C=NNC(=O)c2ccccc2)c(O)c1 [D1, N′-(4-(diethylamino)-2-hydroxybenzylidene)benzohydrazide]",,,,,,> 256,> 256,
"CCN(CC)c1ccc(C=NNC(=O)c2ccncc2)c(O)c1 [D2, N′-(4-(diethylamino)-2-hydroxybenzylidene)isonicotinohydrazide]",,,,,,> 256,> 256,
"CCN(CC)c1ccc(C=NNC(=O)c2ccc(C)cc2)c(O)c1 [D3, N′-(4-(diethylamino)-2-hydroxybenzylidene)-4-methylbenzohydrazide]",,,,,,> 256,> 256,
"CCN(CC)c1ccc(C=NNC(=O)c2ccccn2)c(O)c1 [D5, N′-(4-(diethylamino)-2-hydroxybenzylidene)picolinohydrazide]",16,8,8,16,8,,8,"membrane depolarization (DiOC2(3) red/green fluorescence ratio) (S. aureus ATCC 29213 [3]): significant decrease; leakage of DNA into culture medium (S. aureus ATCC 29213 [4]): dose-dependent efflux; inhibition at 128 µg/mL [5]: 39%; viability at 24 h, 256 μg mL^−1 (Cytotoxicity assay [6]): > 85%; Minimum inhibitory concentration (MIC), E. coli ATCC 25922 (E. coli ATCC 25922): >256 µg/mL; leakage of proteins into culture medium (S. aureus ATCC 29213 [7]): dose-dependent efflux; viability at 24 h, 256 μg mL^−1 (Cytotoxicity assay [8]): > 85%; increase of MIC after serial passage (S. aureus ATCC 29213 [9]): 16 fold; hemolysis at 256 μg mL^−1 (rabbit red blood cells; 256 μg mL^−1): no significant hemolysis; hemolytic activity against rabbit RBCs (rabbit red blood cells; 2 to 256 μg mL^−1, 4% rabbit RBCs, 37 °C): no hemolytic activity; reduction of nitric oxide (NO) synthesis [10]: 53%; lowest concentration at which TNF-α suppression emerges ([11]; LPS-stimulated RAW 264.7): 8 µg/mL; inhibition at 128 µg/mL ([11]; Mus musculus, RAW264.7, read-out: inhibition of TNF-α release): 40%; inhibition at 128 µg/mL [12]: 46%; suppression of biofilm formation (S. aureus MRSA2 biofilm): > 95%; fraction unbound at 24 h, 30 μM [13]: 0.134; time to complete eradication of bacteria (S. aureus ATCC 29213 [14]; 8 × MIC): ≤ 10 h; eradication of bacterial colonies (S. aureus ATCC 29213 [14]; S. aureus ATCC 29213, 8 × MIC (64 μg mL^−1), within 10 hours): > 99.9%; clearance of mature biofilms [15]: > 95%; membrane permeabilization (PI uptake) (S. aureus ATCC 29213 [16]): near-complete PI uptake"
"CCN(CC)c1ccc(C=Nc2cc(C)ccc2O)c(O)c1 [D9, 2-((4-(diethylamino)-2-hydroxybenzylidene)amino)-4-methylphenol]",,,,,,> 256,> 256,
"CCN(CC)c1ccc(C=Nc2cc(C)c(Br)cn2)c(O)c1 [D10, 2-(((5-bromo-4-methylpyridin-2-yl)imino)methyl)-5-(diethylamino)phenol]",,,,,,> 256,> 256,
CN[C@H](CC(C)C)C(=O)N[C@H]1C(=O)N[C@@H](CC(N)=O)C(=O)N[C@H]2C(=O)N[C@H]3C(=O)N[C@H](C(=O)N[C@H](C(=O)O)c4cc(O)cc(O)c4-c4cc3ccc4O)[C@H](O)c3ccc(c(Cl)c3)Oc3cc2cc(c3O[C@@H]2O[C@H](CO)[C@@H](O)[C@H](O)[C@H]2O[C@H]2C[C@](C)(N)[C@H](O)[C@H](C)O2)Oc2ccc(cc2Cl)[C@H]1O [Vancomycin],1,1,1,1,2,1,2,
